An excerpt weighted towards active compounds, which were near 1.5% of everything screened.
CCR6 antagonist: blocks CCL20-driven beta-arrestin recruitment at human CCR6; P51684; CHO-K1 CCR6 PathHunter beta-arrestin, luminescence, CCL20-stimulated; inhibition, % at 20 µM; 340,000 compounds, 0.49% hits;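 active = compounds whose inhibition of the agonist-driven luminescence signal at 20 µM reaches about 50%, limit read from the data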;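 also: cells stimulated with CCL20 at 14 nM final; plate controls were DMSO with CCL20 for no effect and DMSO without agonist for full effect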
CXCR6 inh: blocks human CXCR6 beta-arrestin recruitment | AID 602244 | inhibition, % at 20 µM | 360,000 compounds, 0.36% hits | CHO-K1 PathHunter CXCR6 beta-arrestin, luminescence | O00574; in the data active = inhibition above about 34%, passing the limit was not always enough;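 also: antagonist mode with CXCL16 agonist at 10 nM final; 0% = 10 nM CXCL16 with DMSO and 100% = unstimulated wells without agonist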
APJ antag: blocks the human apelin receptor APJ; P35414; CHO-K1 APJ beta-arrestin complementation, luminescence; inhibition, % at 20 µM; 330,000 compounds, 0.32% hits; AID 2521;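 active = inhibition above about 40% at 20 µM, limit read from the data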;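 also: cells challenged with 10 nM apelin-13 agonist together with compound; plate controls were apelin-13 plus DMSO wells for no effect and DMSO wells lacking apelin-13 for full effect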
Target sequence (P35414 whole entry, looked up): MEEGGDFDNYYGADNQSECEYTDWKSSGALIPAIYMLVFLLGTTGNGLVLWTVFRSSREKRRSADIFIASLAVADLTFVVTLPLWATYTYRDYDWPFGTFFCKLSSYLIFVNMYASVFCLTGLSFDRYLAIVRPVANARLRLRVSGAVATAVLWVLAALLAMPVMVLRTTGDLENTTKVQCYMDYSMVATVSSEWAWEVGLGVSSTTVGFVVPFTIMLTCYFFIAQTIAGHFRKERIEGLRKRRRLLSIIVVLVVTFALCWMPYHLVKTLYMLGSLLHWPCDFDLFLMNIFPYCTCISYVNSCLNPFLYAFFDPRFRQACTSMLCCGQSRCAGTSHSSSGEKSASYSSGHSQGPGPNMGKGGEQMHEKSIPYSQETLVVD
EBI2 antag: blocks human EBI2 receptor beta-arrestin signaling; P32249; EBI2 beta-arrestin recruitment, luminescence, 7a,25-OHC stimulated; inhibition, % at 5 µM; 360,000 compounds, 0.81% hits; AID 651636; in the data active = inhibition above about 38%;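 also: enzyme fragment complementation signal reports receptor beta-arrestin coupling in cells; 0% = agonist plus DMSO wells and 100% = wells without agonist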
APJ agonist: activates the human apelin receptor APJ | P35414 | CHO-K1 APJ PathHunter beta-arrestin, luminescence; 0% DMSO wells, 100% apelin | activation, % at 20 µM | AID 2520 | 330,000 compounds, 0.11% hits;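 active = activation more than six SD over the plate average, tested at 20 µM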;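 also: 0% = DMSO alone and 100% = apelin-13 at 10 nM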
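Test system: CHO-K1 APJ beta-arrestin complementation cell line | Compound: Single test compound dose, 20 µM final, 1% DMSO | Incubation: Compound 90 min 25 °C, reagent 1 h | Measured by: beta-gal luminescence | Read-out basis: APJ–arrestin association signal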
EBI2 conf: confirmation of human EBI2 receptor antagonists. shares compounds with EBI2 antag. EBI2 beta-arrestin luminescence, 7a,25-OHC antagonism. inhibition, % at 5 µM. 2,400 compounds, 29% hits. AID 651997;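 active = inhibition of at least 50%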
EBI2 agonist: EBI2 agonism counter-screen. shares compounds with EBI2 antag. EBI2-expressing cells, agonist mode, luminescence, 60 min; 0% vehicle, 100% 7α,25-dihydroxycholesterol control. activation, % at 5 µM. 2,400 tested, under 10 active. AID 652000;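 active = activation of at least 50%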
bGal counter: counter-screen for EBI2 antagonists: E. coli beta-galactosidase inhibition | AID 652176 | shares compounds with EBI2 antag | purified beta-galactosidase, luminescent Galacton Star, 15 min | 2,400 compounds, 1% hits | inhibition, % at 5 µM;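 active = replicate-average signal at least 3 plate SD below neutral wells, shown as high inhibition, flagging enzyme-inhibiting false positives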;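 also: 0% = DMSO wells with enzyme and 100% = wells lacking enzyme; higher means stronger loss of beta-gal luminescence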
An asterisk follows results filed as active; . = no result given.

SMILES	CCR6 antagonist	CXCR6 inh	APJ antag	EBI2 antag	APJ agonist	EBI2 conf	EBI2 agonist	bGal counter
O=C(Nc1ccccc1N1CCCC1)C1CCN(C(=O)c2ccc(Cl)cc2)CC1	11	-5	22	32	-6	.	.	.
Cc1ccc2oc(C(=O)N3CCC(N4CCSCC4)CC3)c(C)c2c1	2	-6	4	71*	-4	46	2	4
O=c1c2ccccc2n(Cc2ccccc2F)c(=O)n1Cc1ccccc1F	22	16	14	54*	-5	17	1	11
O=C(O)Cn1nnc(-c2ccccc2)c1COc1ccccc1	.	-4	.	-13	.	.	.	.
CCCC1NC(=O)c2cc3ccccc3cc2-n2c1nc1cc(Cl)ccc1c2=O (stereo not drawn)	.	5	.	53*	.	51*	0	6
CCOC(=O)C1CCN(C(=O)COc2ccc(Br)cc2)CC1	7	-6	-7	75*	-2	67*	0	-12
COc1ccc(/C=C/CN2CCC(C(=O)NC(c3ccc(F)cc3)c3ccc4ccccc4n3)CC2)cc1 (stereo not drawn)	.	10	.	60*	.	26	-1	-6
Cn1cc(SCC(=O)Nc2ccc3c(c2)OCO3)c2ccccc21	13	-4	17	0	-1	.	.	.
O=C(c1ccc([N+](=O)[O-])cc1)N1CCSC1c1cccc(Cl)c1 (stereo not drawn)	0	12	-10	13	-3	.	.	.
O=C(Nc1ccccc1N1CCCCC1)C1CCN(C(=O)c2ccc(Cl)cc2)CC1	12	-1	18	58*	-8	6	2	-11
COc1ccc(CC(=O)Nc2nn(C)c3nc4c(C)cccc4cc23)cc1	10	-3	14	-10	-2	.	.	.
CC(C)NC(=S)N/N=C1\CCCCc2ccccc21	30	19	8	-10	-3	.	.	.
COc1ccc(OCCNC(=O)c2ccc3nc(C)c(N(C)Cc4ccc(NC(C)=O)cc4)n3c2)cc1	.	-2	.	55*	.	16	-2	-9
CCc1ccc2c(c1)NC(=O)C2(C)Cc1ccccc1OC (stereo not drawn)	.	-5	.	-6	.	.	.	.
CCOC(=O)N1CCN(C(=O)COc2ccc(Br)cc2Cl)CC1	16	6	8	62*	-1	28	1	2
COc1ccc(C(=O)N(C)[C@H]2C[C@H]3c4[nH]c5ccccc5c4CCN3C(=O)[C@H]2CO)cc1	.	-14	.	0	.	.	.	.
O=C1N=C(N2CCCCC2)S/C1=C\c1ccc(Cl)cc1	14	0	15	86*	-1	55*	0	10
CC1(Oc2cccc(F)c2)CCN(Cc2ccc(-c3ccccc3)o2)C1 (stereo not drawn)	.	1	.	-9	.	.	.	.
CSc1nnc2c3cc(F)ccc3n(Cc3ccccc3)c2n1	-8	0	23	-1	-1	.	.	.
O=C(c1ccccc1)C1CCN(C(=O)c2ccc(Cl)cc2)CC1	10	-1	4	86*	-3	73*	2	5
COC(=O)c1cc(NC(=O)CSc2nnc(N)s2)ccc1Cl	4	3	-20	-14	-3	.	.	.
COc1ccc(-n2cc(-c3ccccc3)[nH]c2=S)cc1	9	-10	-19	74*	5	48	-1	-14
Cc1ccc(SCCc2ccc(C)nc2)cc1	10	-1	11	27	-1	.	.	.
CCCCOCCCNC(=O)C[C@@H]1C[C@@]2(C(=O)OCC)CCC=C2N(Cc2cccc3ccccc23)C1=O	.	17	.	14	.	.	.	.
C[C@H](NC(=O)c1ccccc1)C(=O)OCC(=O)Nc1ccc(Cl)cn1	.	9	.	0	.	.	.	.
SMILES	CCR6 antagonist	CXCR6 inh	APJ antag	EBI2 antag	APJ agonist	EBI2 conf	EBI2 agonist	bGal counter
[O-][N+](=Cc1c(Cl)cccc1Cl)CC1(O)CCCCC1	.	0	.	-9	.	.	.	.
O=C(C[C@H]1CC[C@@H](NC(=O)C2CC2)[C@@H](CO)O1)NCc1ccccc1Cl	.	.	.	0	.	.	.	.
Cc1cccc(C)c1N1CCN(C(=O)Nc2ccc3c(c2)OCCO3)CC1	8	-4	-5	64*	1	54*	0	7
C(=C/c1nccc2c1[nH]c1ccccc12)/c1ccc2c(c1)OCO2	0	-8	.	56*	.	43	1	4
CCOc1ccc(NC(=S)NC(=O)Cc2ccccc2)cc1	5	6	1	-8	-1	.	.	.
COc1ccccc1N1CCN(C(=O)c2cc3c(s2)-c2ccccc2OC3)CC1	2	4	10	85*	-1	82*	2	-8
CN(Cc1ccccc1)S(=O)(=O)c1ccc(NC(=S)NC(=O)C(C)(C)C)cc1	21	26	18	14	2	.	.	.
COc1ccc(C(=O)/C=C/c2ccccc2F)c(OC(=O)c2ccc([N+](=O)[O-])cc2)c1	15	8	-5	11	-1	.	.	.
Cc1ccc(S(=O)(=O)N2CCN(C(=O)CCc3c[nH]c4ccccc34)CC2)c(C)c1	13	2	-8	47*	-2	29	-1	-3
O=C1COc2ccc(-c3csc(=Nc4ccc(OC(F)F)cc4)n3CC3CCCO3)cc2N1 (stereo not drawn)	72*	38	26	70*	-4	55*	-2	-15
O=C(Nc1ccc2c(c1)OCO2)N1CCN(c2ccccc2Cl)CC1	6	4	13	50*	-6	37	-1	3
CCOC(=O)C1CN(S(=O)(=O)c2ccc(C)cc2)CCN1S(=O)(=O)c1ccc(C)cc1 (stereo not drawn)	13	-3	-7	44*	3	8	-1	-13
CC1CCN(C(=O)CNC(=O)c2ccc(Br)o2)CC1	14	8	-4	-3	-1	.	.	.
O=C(c1cc2cc(Br)ccc2o1)N1CCCCC1	16	-6	6	57*	-3	17	0	-8
COC(C(=O)NNC(=O)CCc1ccccc1)c1ccccc1 (stereo not drawn)	21	-6	-7	-1	-1	.	.	.
NC(=O)c1cnc(Cc2c[nH]c3ccccc23)c(I)c1	.	-7	.	-1	.	.	.	.
CC(C(=O)NCCS(=O)(=O)c1ccc(Cl)cc1)S(=O)(=O)c1ccc(Cl)cc1 (stereo not drawn)	6	-3	10	7	-4	.	.	.

Screens from PubChem.
